Key:
[1] = target: T1, Melatonin receptor type 1A (Homo sapiens, UniProt P48039); assay: Binding affinity on human melatonin receptor type 1A stably transfected in human embryonic kidney (HEK 293) using 2-[125I]iodomelatonin as radioligand.; assay type: cell-based, HEK293
[2] = target: T2, Melatonin receptor type 1B (Homo sapiens, UniProt P49286); assay: Binding affinity on human melatonin receptor type 1B stably transfected in human embryonic kidney (HEK 293) cells using 2-[125I]iodomelatonin as radioligand.; assay type: cell-based, HEK293
T2 sequence (P49286 whole entry): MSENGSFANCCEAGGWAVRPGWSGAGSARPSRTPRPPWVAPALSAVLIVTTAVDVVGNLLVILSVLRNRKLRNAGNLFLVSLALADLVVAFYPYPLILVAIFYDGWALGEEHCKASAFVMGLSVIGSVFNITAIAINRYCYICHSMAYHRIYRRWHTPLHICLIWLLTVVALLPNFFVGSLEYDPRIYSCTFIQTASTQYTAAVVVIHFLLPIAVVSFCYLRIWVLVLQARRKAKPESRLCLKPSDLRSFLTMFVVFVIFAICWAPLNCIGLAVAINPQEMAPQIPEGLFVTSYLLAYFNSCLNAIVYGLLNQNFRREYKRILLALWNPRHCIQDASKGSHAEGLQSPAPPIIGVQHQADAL

[3] = target: T2, Melatonin receptor type 1B; assay: Intrinsic activity at human Melatonin receptor type 1B evaluated on [35S]GTP-gamma-S, binding in Chinese hamster ovarian (CHO) cells; assay type: functional, cell-based
[4] = target: T3, Melatonin receptor type 1B (Homo sapiens) (UniProt P49286); assay: Antagonist potency determined against 3 nM melatonin for Melatonin receptor type 1B; assay type: functional
T3 sequence (whole entry): T2 sequence (P49286 whole entry)
In short: (§1)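 Antagonist mode of [³⁵S]GTPγS binding on membranes (20 µg/mL) of CHO cells stably expressing human MT₁ or MT₂. […] Incubation 1 h at room temperature, GF/B filtration. Nonspecific binding with 10 µM GTPγS.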

[5] = target: T1, Melatonin receptor type 1A; assay: Intrinsic activity evaluated on [35S]GTP -gamma-S binding in Chinese hamster ovarian (CHO) cells, stably expressing human Melatonin receptor type 1A; assay type: functional, cell-based
[6] = target: T1, Melatonin receptor type 1A; assay: Antagonist potency determined against 30 nM melatonin for Melatonin receptor type 1A; assay type: functional; in short: as §1
[7] = target: T1, Melatonin receptor type 1A; assay: Intrinsic activity of Melatonin receptor type 1A evaluated on [35S]GTP-gamma-S, binding in Chinese hamster ovarian (CHO) cells; assay type: functional, cell-based

T1 sequence (P48039 whole entry): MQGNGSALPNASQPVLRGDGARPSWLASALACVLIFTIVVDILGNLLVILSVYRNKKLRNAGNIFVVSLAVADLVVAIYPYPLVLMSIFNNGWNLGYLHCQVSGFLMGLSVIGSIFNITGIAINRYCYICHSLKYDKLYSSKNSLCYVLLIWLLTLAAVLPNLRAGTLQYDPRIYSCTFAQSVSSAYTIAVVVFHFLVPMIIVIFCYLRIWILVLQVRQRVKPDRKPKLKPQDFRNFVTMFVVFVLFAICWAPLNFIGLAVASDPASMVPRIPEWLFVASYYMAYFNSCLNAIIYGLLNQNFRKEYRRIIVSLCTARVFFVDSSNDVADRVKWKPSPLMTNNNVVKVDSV

SMILES	Ki [1]	Ki [2]	EC50 [3]	Kb [4]	EC50 [5]	Kb [6]	EC50 [7]
COc1ccc2oc(Cc3cccc(C(F)(F)F)c3)c(CCNC(C)=O)c2c1	80 nM	1.17 nM	1.26 nM	2.4 nM	–	89 nM	> 10000 nM
CCc1ccc2oc(Cc3cccc(OC)c3)c(CCNC(C)=O)c2c1	288 nM	17 nM	19 nM	18 nM	> 10000 nM	266 nM	–
CC(=O)NCCc1c(Cc2ccccc2)oc2ccc(O)cc12	569 nM	79.9 nM	–	–	–	–	–
CCc1ccc2oc(Cc3ccccc3)c(CCNC(C)=O)c2c1	64.4 nM	8.25 nM	–	–	–	–	–
CCCCCOc1ccc2oc(Cc3ccccc3)c(CCNC(C)=O)c2c1	42.7 nM	9.64 nM	–	–	–	–	–
COc1ccc(Cc2oc3ccc(OC)cc3c2CCNC(C)=O)cc1	24 nM	0.5 nM	> 10000 nM	0.42 nM	> 10000 nM	35 nM	–
COc1cccc(Cc2oc3ccc(OC)cc3c2CCNC(C)=O)c1	40.6 nM	0.32 nM	0.72 nM	1.65 nM	37 nM	26 nM	–
COc1ccc2oc(Cc3cc(C(F)(F)F)cc(C(F)(F)F)c3)c(CCNC(C)=O)c2c1	476 nM	340 nM	–	–	–	–	–
COc1ccc2oc(Cc3cccnc3)c(CCNC(C)=O)c2c1	29 nM	3.53 nM	–	–	–	–	–
COc1ccc2oc(CC3CCCCC3)c(CCNC(C)=O)c2c1	66.4 nM	2.49 nM	10 nM	7 nM	481 nM	242 nM	–
C=CCC(=O)NCCc1c(Cc2cccc(OC)c2)oc2ccc(OC)cc12	–	–	0.39 nM	0.24 nM	138 nM	57 nM	–
COc1ccc2oc(Cc3c(Cl)cccc3Cl)c(CCNC(C)=O)c2c1	84.5 nM	12.8 nM	–	–	–	–	–
CC(=O)NCCc1c(Cc2ccccc2)oc2ccccc12	155 nM	10.6 nM	> 10000 nM	12 nM	> 10000 nM	27 nM	–
CCCCCCOc1ccc2oc(Cc3ccccc3)c(CCNC(C)=O)c2c1	8.2 nM	3.21 nM	–	–	–	–	–

The next lines start with the values.

Ki [1]	Ki [2]	EC50 [3]	Kb [4]	EC50 [5]	Kb [6]	EC50 [7]	SMILES
1.01 nM	0.21 nM	–	–	–	–	–	C/C=C/C(=O)NCCc1c(-c2ccccc2)oc2ccc(OC)cc12
14.3 nM	0.34 nM	0.41 nM	0.88 nM	> 10000 nM	26 nM	–	COc1ccc2oc(Cc3ccccc3OC)c(CCNC(C)=O)c2c1
53.7 nM	0.69 nM	–	–	–	–	–	C=CC(=O)NCCc1c(Cc2ccccc2)oc2ccc(OC)cc12
3.51 nM	0.06 nM	0.17 nM	0.16 nM	25 nM	–	–	C=CCC(=O)NCCc1c(Cc2ccccc2)oc2ccc(OC)cc12
0.01 nM	0.02 nM	–	–	–	–	–	C=CCC(=O)NCCc1c(-c2ccccc2)oc2ccc(OC)cc12
229 nM	18.6 nM	–	–	–	–	–	COc1cccc(Cc2oc3ccccc3c2CCNC(C)=O)c1
8.67 nM	0.41 nM	–	–	–	–	–	COc1ccc2oc(Cc3ccccc3)c(CCNC(=O)CI)c2c1
–	0.05 nM	> 10000 nM	0.21 nM	21 nM	–	–	COc1ccc2oc(Cc3ccccc3)c(CCNC(C)=O)c2c1
0.02 nM	0.01 nM	–	–	–	–	–	C=CC(=O)NCCc1c(-c2ccccc2)oc2ccc(OC)cc12
31.5 nM	1.52 nM	–	–	–	–	–	COc1ccc2oc(CCCc3ccccc3)c(CCNC(C)=O)c2c1
3.29 nM	0.2 nM	–	–	–	–	–	CCCC(=O)NCCc1c(Cc2ccccc2)oc2ccc(OC)cc12
12.9 nM	1.7 nM	–	–	–	–	–	COc1ccc2oc(-c3ccccc3)c(CCNC(=O)c3ccco3)c2c1
7.19 nM	0.22 nM	–	–	–	–	–	COc1ccc2oc(Cc3cccc(Cl)c3)c(CCNC(C)=O)c2c1
55 nM	2.76 nM	–	–	–	–	–	C=CC(=O)NCCc1c(Cc2cccc(OC)c2)oc2ccc(OC)cc12
0.75 nM	0.23 nM	–	–	–	–	–	COc1ccc2oc(Cc3cccc(F)c3)c(CCNC(C)=O)c2c1
698 nM	36.7 nM	–	–	–	–	–	COc1ccc2oc(Cc3ccccc3)c(CCNC(=O)c3ccco3)c2c1
5.37 nM	0.35 nM	–	–	–	–	–	CNC(=O)NCCc1c(Cc2ccccc2)oc2ccc(OC)cc12
0.04 nM	0.04 nM	–	–	–	–	–	CNC(=O)NCCc1c(-c2ccccc2)oc2ccc(OC)cc12
0.01 nM	0.02 nM	0.096 nM	–	0.17 nM	–	–	COc1ccc2oc(-c3ccccc3)c(CCNC(C)=O)c2c1
